Source: PMC3775155 (Clinical Drug Investigation, 2013)
Where “and” joins values, the source holds several entries; their conditions need not be identical. Equal entries are not always repeated. Where two headings read alike, the source gives them in different places.

Assays:
[1] = assay type: in vivo, human
[2] = assay type: in vivo, human; remark: listed apart in the source
[3] = Adverse events in the bupropion study; assay type: in vivo, human; details: monotherapy period, days 1–14, n = 30
[4] = assay type: in vivo, human; details: for AUC / Cmax: female, human, plasma, oral; for AUC: AUC24, least-squares mean, day 21; for Cmax: least-squares mean; for AUC24 ratio (test/reference) / Cmax ratio (test/reference): with vortioxetine vs alone
[5] = Pharmacological activity of the major metabolite; details: major carboxylic acid metabolite
[6] = Plasma metabolic ratio of metabolite; assay type: in vivo; details: minor hydroxyl metabolite of vortioxetine
[7] = Nonclinical pharmacology study: blood–brain barrier penetration; details: based on a nonclinical pharmacology study, unpublished results
CYP2D6 = assay: In vitro CYP inhibition; assay type: in vitro ADME
[8] = cited from earlier work
CYP2A6 = assay: In vitro CYP inhibition; assay type: in vitro ADME
[9] = assay type: in vivo, human; remark: listed apart in the source
Method in brief: (§1)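 Open-label, randomized, 1-sequence design in healthy adults aged 18–55 y with BMI 19–30 kg/m2 (N = 36 across two arms). Test compound given as a single 10 mg dose on day 1, then a 14-day washout. The azole antifungal was given at 200 mg once daily on days 15–21, with test compound 10 mg on day 21. EDTA plasma was sampled predose and 1–120 h postdose on days 1 and 21. Analysis used SPE and HPLC. Noncompartmental AUClast, AUC∞ and Cmax were derived. A mixed-effects model (treatment fixed, subject random) was applied, and back-transformed LS-mean ratios with 90% CI are reported.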

CYP2B6 = assay: In vitro CYP inhibition; assay type: in vitro ADME
[10] = assay type: in vivo, human; remark: listed apart in the source
CYP2C19 = assay: In vitro CYP inhibition; assay type: in vitro ADME
[11] = assay type: in vivo, human; remark: listed apart in the source
Method in brief: as §1, with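 “antifungal (CYP3A/P-gp inhibitor)” for “antifungal”, “400” for “200”, “gave” for “was applied, and”, “CI.” for “CI are reported.”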

[12] = assay type: in vivo, human; remark: listed apart in the source
CYP1A2 = assay: In vitro CYP inhibition; assay type: in vitro ADME
CYP2C8 = assay: In vitro CYP inhibition; assay type: in vitro ADME
[13] = assay type: in vivo, human; remark: listed apart in the source
P-glycoprotein (P-gp) = P-glycoprotein (P-gp) (Homo sapiens, UniProt P08183); assay: In vitro P-gp net efflux ratio; assay type: in vitro ADME; details: compared with digoxin; unpublished results
[14] = cited from earlier work; remark: listed apart in the source
CYP2E1 = assay: In vitro CYP inhibition; assay type: in vitro ADME
CYP2C9 = assay: In vitro CYP inhibition; assay type: in vitro ADME
CYP3A4/5 = assay: In vitro CYP inhibition; assay type: in vitro ADME
[15] = multiple daily doses of vortioxetine 10 mg; CYP2D6 probe; cited from earlier work
[16] = omeprazole 40 mg single dose + vortioxetine 10 mg at steady state (test), day 16
[17] = omeprazole 40 mg single dose alone (reference), day 1
[18] = concomitant agent alone (reference): placebo + EE/L 30/150 μg for 21 days
[19] = vortioxetine 10 mg + EE/L 30/150 μg for 21 days (test)
[20] = co-administered with fluconazole vs vortioxetine alone
[21] = co-administered with bupropion vs vortioxetine alone
[22] = co-administered with ketoconazole vs vortioxetine alone
[23] = co-administered with rifampicin vs vortioxetine alone

Chain of P-glycoprotein (P-gp) (P08183 whole entry): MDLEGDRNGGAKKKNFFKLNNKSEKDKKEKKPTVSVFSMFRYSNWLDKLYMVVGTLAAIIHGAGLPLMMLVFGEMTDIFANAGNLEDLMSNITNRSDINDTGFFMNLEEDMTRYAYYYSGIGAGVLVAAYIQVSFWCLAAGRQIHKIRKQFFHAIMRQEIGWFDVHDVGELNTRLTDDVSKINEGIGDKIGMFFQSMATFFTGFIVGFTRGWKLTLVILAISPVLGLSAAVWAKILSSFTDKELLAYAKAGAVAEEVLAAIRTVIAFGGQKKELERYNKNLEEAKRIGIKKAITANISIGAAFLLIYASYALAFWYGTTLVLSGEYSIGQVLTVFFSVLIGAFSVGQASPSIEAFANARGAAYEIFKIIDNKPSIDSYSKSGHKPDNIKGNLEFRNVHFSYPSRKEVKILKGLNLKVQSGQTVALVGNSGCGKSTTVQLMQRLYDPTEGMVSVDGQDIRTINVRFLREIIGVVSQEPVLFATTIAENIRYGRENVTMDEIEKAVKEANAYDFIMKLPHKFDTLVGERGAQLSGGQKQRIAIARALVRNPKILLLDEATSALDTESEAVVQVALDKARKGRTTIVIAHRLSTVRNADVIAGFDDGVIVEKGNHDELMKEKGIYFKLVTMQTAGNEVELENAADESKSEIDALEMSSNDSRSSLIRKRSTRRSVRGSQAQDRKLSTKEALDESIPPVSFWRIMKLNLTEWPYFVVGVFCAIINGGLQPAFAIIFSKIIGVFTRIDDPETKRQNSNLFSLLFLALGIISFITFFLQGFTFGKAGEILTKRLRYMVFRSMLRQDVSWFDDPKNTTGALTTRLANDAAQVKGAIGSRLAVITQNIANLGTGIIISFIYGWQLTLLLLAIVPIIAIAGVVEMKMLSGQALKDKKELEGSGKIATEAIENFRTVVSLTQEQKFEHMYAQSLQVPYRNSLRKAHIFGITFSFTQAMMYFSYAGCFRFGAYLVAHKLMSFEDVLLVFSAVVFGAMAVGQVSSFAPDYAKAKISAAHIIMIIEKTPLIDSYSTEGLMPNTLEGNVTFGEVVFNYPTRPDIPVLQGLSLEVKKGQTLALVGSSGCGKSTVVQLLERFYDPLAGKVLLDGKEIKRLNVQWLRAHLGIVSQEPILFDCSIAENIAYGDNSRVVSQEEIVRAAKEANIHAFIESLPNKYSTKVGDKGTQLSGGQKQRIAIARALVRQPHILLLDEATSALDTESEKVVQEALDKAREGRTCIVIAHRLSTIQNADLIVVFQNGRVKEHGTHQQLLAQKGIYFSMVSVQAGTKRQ

For `COc1ccc2nc([S+]([O-])Cc3ncc(CO)c(OC)c3C)[nH]c2c1` (centres unmarked) [5′-Hydroxyomeprazole, 5′-hydroxyomeprazole], the “AUC∞, least-squares mean” value [1, 16] was 976 ng·h/mL, the “Cmax, least-squares mean” value [1, 16] was 411 ng/mL and the “AUC∞, least-squares mean” value [1, 17] was 997 ng·h/mL. For the same molecule, the “Cmax, least-squares mean” value [1, 17] was 392 ng/mL, the “AUC∞ ratio (test/reference)” value ([1]; with vortioxetine vs alone) was 97.9% and the “Cmax ratio (test/reference)” value ([1]; with vortioxetine vs alone) was 104%.
For `CC(NC(C)(C)C)C(=O)c1cccc(Cl)c1` (centres unmarked) [Bupropion, bupropion], the “Cmax greater when given with vortioxetine than without” value ([2]; bupropion with vs without vortioxetine) was 18%, the AUC ([2]; human, plasma, 150 mg) was 791 ng·h/mL and the “Cmax, least-squares mean” value ([2]; vortioxetine 10 mg once daily + bupropion 150 mg twice daily (test), day 28) was 177 ng/mL. For the same molecule, the “AUC24 ratio (test/reference)” value ([2]; with vortioxetine vs alone) was 99.22%, the “Cmax ratio (test/reference)” value ([2]; with vortioxetine vs alone) was 117.98% and the Abnormal dreams [3] was 0 number of subjects (%). The Agitation [3] was 0 number of subjects (%), the Anxiety [3] was 0 number of subjects (%) and the Any adverse event [3] was 19 (63.3) number of subjects (%). The Constipation [3] was 0 number of subjects (%), the Dizziness [3] was 3 (10.0) number of subjects (%) and the Dyspepsia [3] was 2 (6.7) number of subjects (%). For the same molecule, the Fatigue [3] was 0 number of subjects (%), the Headache [3] was 10 (33.3) number of subjects (%) and the Hyperhidrosis [3] was 1 (3.3) number of subjects (%). The Insomnia [3] was 1 (3.3) number of subjects (%), the Nausea [3] was 5 (16.7) number of subjects (%) and the Oropharyngeal pain [3] was 0 number of subjects (%). For the same molecule, the Palpitations [3] was 2 (6.7) number of subjects (%), the Somnolence [3] was 3 (10.0) number of subjects (%) and the Tremor [3] was 1 (3.3) number of subjects (%). The “URTI (upper respiratory tract infection)” value [3] was 3 (10.0) number of subjects (%), the Vertigo [3] was 1 (3.3) number of subjects (%) and the Vomiting [3] was 2 (6.7) number of subjects (%).
In the case of `C#C[C@]1(O)CC[C@H]2[C@@H]3CCc4cc(O)ccc4[C@H]3CC[C@@]21C` [Ethinyl estradiol, ethinyl estradiol], the AUC [4, 18] is reported as 0.857 ng·h/mL, the AUC [4, 19] is reported as 0.85 ng·h/mL and the Cmax [4, 19] is reported as 0.0816 ng/mL. For the same molecule, the “AUC24 ratio (test/reference)” value [4] was 99.19% and the “Cmax ratio (test/reference)” value [4] was 93.87%.
Molecule `C#C[C@]1(O)CC[C@H]2[C@@H]3CCC4=CC(=O)CC[C@@H]4[C@H]3CC[C@@]21CC` [Levonorgestrel, levonorgestrel] has an AUC [4, 18] of 86.8 ng·h/mL, a Cmax [4, 18] of 6.76 ng/mL and a Cmax [4, 19] of 7.23 ng/mL. For the same molecule, the “AUC24 ratio (test/reference)” value [4] was 102.07% and the “Cmax ratio (test/reference)” value [4] was 107.06%.
For `Cc1cc(C(=O)O)ccc1Sc1ccccc1N1CCNCC1` [Lu AA34443], the pharmacological activity [5] was “pharmacologically inactive”.
For `Cc1ccc(Sc2cc(O)ccc2N2CCNCC2)c(C)c1` [Lu AA39835], the plasma metabolic ratio [6] was no more than 4% and the “penetration of the blood–brain barrier” value [7] was “not expected to penetrate the blood–brain barrier”.
With `COc1ccc2[nH]c([S+]([O-])Cc3ncc(C)c(OC)c3C)nc2c1` (centres unmarked) [Omeprazole, omeprazole] the AUC(0-inf) ([1]; human, plasma, 40 mg) was 1110 ng·h/mL, the Cmax ([1]; human, plasma, 40 mg) was 550 ng/mL and the “Cmax greater when given with vortioxetine than without” value ([1]; omeprazole with vs without vortioxetine) was 11%. For the same molecule, the “Cmax ratio (test/reference)” value ([1]; with vortioxetine vs alone) was 111%.
For `Br.Cc1ccc(Sc2ccccc2N2CCNCC2)c(C)c1` [Vortioxetine, 1-[2-(2,4-dimethylphenylsulfanyl)-phenyl]-piperazine-hydrobromide], the “inhibitory concentration/inhibition constant ratio ([I]/Ki)” value (CYP2D6) is listed as no more than 0.024, the elimination half-life [8] is listed as 57 h and the “steady-state volume of distribution” value [8] is listed as “approximately 2600 L”. The oral bioavailability ([8]; independent of food) was 75%, the “inhibitory concentration/inhibition constant ratio ([I]/Ki)” value (CYP2A6) was no more than 0.024 and the “increase in vortioxetine AUC” value [9, 20] was 46%. For the same molecule, the “increase in vortioxetine Cmax” value [9, 20] was 15%, the AUC(0-t) ([9]; human, plasma, 10 mg) was 222 ng·h/mL and the Cmax ([9]; human, plasma, 10 mg) was 4.52 ng/mL. For the same molecule, the “AUClast ratio (test/reference)” value ([9]; with fluconazole vs alone) was 146.17%, the “Cmax ratio (test/reference)” value ([9]; with fluconazole vs alone) was 114.64% and the “inhibitory concentration/inhibition constant ratio ([I]/Ki)” value (CYP2B6) was no more than 0.024. The “increase in exposure of vortioxetine” value ([10]; bupropion added to vortioxetine) was “approximately 100%”, the “increase in vortioxetine AUC” value [10, 21] was 128% and the “increase in vortioxetine Cmax” value [10, 21] was 114%. For the same molecule, the AUC ([10]; human, plasma, 10 mg) was 308 ng·h/mL, the Cmax ([10]; human, plasma, 10 mg) was 15.9 ng/mL and the “AUC24 ratio (test/reference)” value ([10]; with bupropion vs alone) was 228.30%. For the same molecule, the “Cmax ratio (test/reference)” value ([10]; with bupropion vs alone) was 213.57%, the “inhibitory concentration/inhibition constant ratio ([I]/Ki)” value (CYP2C19) was no more than 0.024 and the “increase in vortioxetine AUC” value [11, 22] was 30%. The “increase in vortioxetine Cmax” value [11, 22] was 26%, the AUC(0-t) ([11]; human, plasma, 10 mg) was 262 ng·h/mL and the Cmax ([11]; human, plasma, 10 mg) was 4.92 ng/mL. The “AUClast ratio (test/reference)” value ([11]; with ketoconazole vs alone) was 130.48%, the “Cmax ratio (test/reference)” value ([11]; with ketoconazole vs alone) was 125.73% and the “decrease in vortioxetine AUC (exposure)” value [12, 23] was 72% and 72 to 77%. The “decrease in vortioxetine Cmax” value [12, 23] was 51%, the AUC(0-t) ([12]; human, plasma, 20 mg) was 438 ng·h/mL and the Cmax ([12]; human, plasma, 20 mg) was 8.92 ng/mL. The “AUClast ratio (test/reference)” value ([12]; with rifampicin vs alone) was 27.74%, the “Cmax ratio (test/reference)” value ([12]; with rifampicin vs alone) was 49.11% and the Abnormal dreams [3] was 2 (6.7) number of subjects (%). The Agitation [3] was 0 number of subjects (%), the Anxiety [3] was 0 number of subjects (%) and the Constipation [3] was 3 (10.0) number of subjects (%). The Dizziness [3] was 1 (3.3) number of subjects (%), the Dyspepsia [3] was 1 (3.3) number of subjects (%) and the Fatigue [3] was 1 (3.3) number of subjects (%). The Headache [3] was 4 (13.3) number of subjects (%), the Hyperhidrosis [3] was 0 number of subjects (%) and the Insomnia [3] was 1 (3.3) number of subjects (%). For the same molecule, the Nausea [3] was 9 (30.0) number of subjects (%), the Oropharyngeal pain [3] was 0 number of subjects (%) and the Palpitations [3] was 2 (6.7) number of subjects (%). For the same molecule, the Somnolence [3] was 0 number of subjects (%), the Tremor [3] was 0 number of subjects (%) and the “URTI (upper respiratory tract infection)” value [3] was 0 number of subjects (%). For the same molecule, the Vertigo [3] was 0 number of subjects (%), the Vomiting [3] was 3 (10.0) number of subjects (%) and the “inhibitory concentration/inhibition constant ratio ([I]/Ki)” value (CYP1A2) was no more than 0.024. The “inhibitory concentration/inhibition constant ratio ([I]/Ki)” value (CYP2C8) was no more than 0.024, the AUC ([13]; human, plasma, 10 mg) was 243 ng·h/mL and the Cmax ([13]; human, plasma, 10 mg) was 13.8 ng/mL. For the same molecule, the “AUC24 ratio (test/reference)” value ([13]; with omeprazole vs alone) was 105.5%, the “Cmax ratio (test/reference)” value ([13]; with omeprazole vs alone) was 100.5% and the “in vitro net efflux ratio (P-gp substrate)” value (P-glycoprotein (P-gp)) was “much lower than that of the P-gp substrate digoxin”. For the same molecule, the “drug-related material excreted in the feces” value [14] was “one-third”, the “drug-related material excreted in the urine” value ([14]; primarily as Lu AA34443 and its glucuronide) was “two-thirds” and the “inhibitory concentration/inhibition constant ratio ([I]/Ki)” value (CYP2E1) was no more than 0.024. The “inhibitory concentration/inhibition constant ratio ([I]/Ki)” value (CYP2C9) was no more than 0.024 and the “inhibitory concentration/inhibition constant ratio ([I]/Ki)” value (CYP3A4/5) was no more than 0.024.
For `COc1ccc2c(c1)[C@]13CCCC[C@@H]1[C@H](C2)N(C)CC3` [dextromethorphan], the “decrease in plasma exposure of probe substrate by vortioxetine” value [15] is given as “up to 24%”.
